According to ChEMBL document CHEMBL4270484, “Synthesis and Characterization of a Phosphate Prodrug of Isoliquiritigenin” (J Nat Prod, 2017):
≈ marks a conversion by molar mass, not a printed value.

Experiments:
[1] = Stability of the compound in amophous solid form at -20 degC incubated for 16 days; assay type: physicochemical
Mus musculus [2] = assay: Reduction in CCL4 gene expression in lungs of C57BL/6 mouse infected with Influenza A virus (A/Puerto Rico/8/1934(H1N1)) at 10 mg/kg, ip starting on the same day as infection and continued daily until day 3 postinfection by real-time PCR analysis; assay type: functional; design: scale not given: the % may be the effect or the level left
Method in brief: (§1)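 Female C57BL/6 mice, 6–8 weeks old, infected intranasally with PR8 and given 10 mg/kg in saline by ip injection. On day 3 p.i., lungs were homogenized in Ribozol. 500 ng RNA was reverse-transcribed and run in SYBR green qPCR. Fold change versus uninfected mice was calculated by 2ΔΔCt with 18S normalization. Means ± SD from three experiments, 3–4 mice per group.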

Mus musculus [3] = assay: Reduction in IL6 gene expression in lungs of C57BL/6 mouse infected with Influenza A virus (A/Puerto Rico/8/1934(H1N1)) at 10 mg/kg, ip starting on the same day as infection and continued daily until day 3 postinfection by real-time PCR analysis; assay type: functional; design: scale not given: the % may be the effect or the level left; method in brief: as §1
[4] = Solubility in pH 7.4 PBS sonicated for 5 mins followed by incubation at room temperature for 30 mins; assay type: physicochemical
Method in brief: (§2)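 Solid suspended in PBS pH 7.4 at the stated amount and volume, sonicated 5 min, held 30 min at room temperature, then diluted 1:1 stepwise until a clear solution. Solubility judged by visual inspection as partial or soluble.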

[5] = Drug metabolism in C57BL/6 mouse plasma assessed as half life for isoliquiritigenin formation by UPLC analysis; assay type: ADME, cell-free
Method in brief: (§3)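 Mouse plasma (cardiac puncture, heparin, spun 2000g 10 min 4 °C) or lung homogenate in 0.9% saline (spun 400g 5 min), n = 3 mice, stored −80 °C. 27 μL matrix plus 5 μL of 1 mM prodrug in PBS pH 7.4, 37 °C; lung 5–20 min, plasma 40–240 min. Stopped with CH3CN, centrifuged, UPLC at 360 nm with Fmoc-glycine reference; remaining fraction from prodrug/parent AUC ratio.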

[6] = Stability in pH 7.4 PBS buffer at 37 degC incubated for 24 hrs by UPLC analysis; assay type: physicochemical; conditions: pH 7.4, 24 h
[7] = Drug metabolism in C57BL/6 mouse lung extracts assessed as half life for isoliquiritigenin formation by UPLC analysis; assay type: ADME, tissue-based; method in brief: as §3
[8] = Stability of the compound in pH 7.4 phosphate buffer solution at -20 degC incubated for 16 days; assay type: physicochemical
[9] = Stability of the compound in amophous solid form at ambient temperature incubated for 16 days; assay type: physicochemical; conditions: 384 h
[10] = Solubility in pH 7.4 PBS at 3.83 mg in 400 ul solution sonicated for 5 mins followed by incubation at room temperature for 30 mins; assay type: physicochemical; method in brief: as §2
[11] = Solubility in pH 7.4 PBS at 3.83 mg in 100 ul solution sonicated for 5 mins followed by incubation at room temperature for 30 mins; assay type: physicochemical; method in brief: as §2
[12] = Solubility in pH 7.4 PBS at 3.83 mg in 200 ul solution sonicated for 5 mins followed by incubation at room temperature for 30 mins; assay type: physicochemical; method in brief: as §2
[13] = Stability of the compound in pH 7.4 phosphate buffer solution at 4 degC incubated for 16 days; assay type: physicochemical
[14] = Solubility in pH 7.4 PBS at 0.5 mg in 64 ul solution sonicated for 5 mins followed by incubation at room temperature for 30 mins; assay type: physicochemical; method in brief: as §2
[15] = Solubility in pH 7.4 PBS at 0.5 mg in 32 ul solution sonicated for 5 mins followed by incubation at room temperature for 30 mins; assay type: physicochemical; method in brief: as §2
[16] = Solubility in pH 7.4 PBS at 0.5 mg in 2 ul solution sonicated for 5 mins followed by incubation at room temperature for 30 mins; assay type: physicochemical; method in brief: as §2
[17] = Solubility in pH 7.4 PBS at 0.5 mg in 4 ul solution sonicated for 5 mins followed by incubation at room temperature for 30 mins; assay type: physicochemical; method in brief: as §2
Influenza A virus = assay: Antiviral activity against Influenza A virus (A/Puerto Rico/8/1934(H1N1)) infected in MDCK cells infected with supernatants from virus-infected human Calu3 cells treated with compound for 2 days assessed as reduction in viral replication by crystal violet staining based viral plaque assay; assay type: functional, organism-based; conditions: 48 h
[18] = Solubility in pH 7.4 PBS at 0.5 mg in 128 ul solution sonicated for 5 mins followed by incubation at room temperature for 30 mins; assay type: physicochemical; method in brief: as §2
[19] = Solubility in pH 7.4 PBS at 0.5 mg in 8 ul solution sonicated for 5 mins followed by incubation at room temperature for 30 mins; assay type: physicochemical; method in brief: as §2
[20] = Solubility in pH 7.4 PBS at 0.5 mg in 16 ul solution sonicated for 5 mins followed by incubation at room temperature for 30 mins; assay type: physicochemical; method in brief: as §2
[21] = phosphate buffer solution, pH 7.4, read-out: Stability

Compound: N.O=C(/C=C/c1ccc(OCOP(=O)(O)O)cc1)c1ccc(O)cc1O
- Stability ([1]; 384 h): 6 months
- Activity (Mus musculus [2]): 62.5%
- Activity (Mus musculus [3]): 80%
- solubility at 0.5 h [4]: 25 mM
- t1/2 [5]: 100 min
- Stability [6]: Stable
- t1/2 [7]: 10.8 min
- Stability ([8]; buffer, pH 7.4, 384 h): Stable
- Stability [9]: 2 weeks
- solubility at 0.5 h [10]: 25 mM
- solubility at 0.5 h [11]: 100 mM
- solubility at 0.5 h [12]: 50 mM
- Stability ([13]; buffer, pH 7.4, 384 h): Stable

Compound: O=C(/C=C/c1ccc(OCOP(=O)(O)O)cc1)c1ccc(O)cc1O
- remaining at 384 h ([1]; amorphous solid form, read-out: Stability): 80%
- remaining at 384 h [8, 21]: 80%
- remaining at 384 h [13, 21]: 60%

Compound: O=C(/C=C/c1ccc(O)cc1)c1ccc(O)cc1O [ISOLIQUIRITIGENIN]
- solubility at 0.5 h [14]: 31.2 mM (≈ 8 mg/mL)
- solubility at 0.5 h [4]: 0.0153 mM (≈ 0.00392 mg/mL)
- Stability [6]: Stable
- Stability [7]: Stable
- solubility at 0.5 h [15]: 62.5 mM (≈ 16 mg/mL)
- solubility at 0.5 h [16]: 1000 mM (≈ 256 mg/mL)
- solubility at 0.5 h [17]: 500 mM (≈ 128 mg/mL)
- EC50 (Influenza A virus): 24.7 µM
- solubility at 0.5 h [18]: 15.3 mM (≈ 3.92 mg/mL)
- solubility at 0.5 h [19]: 250 mM (≈ 64.1 mg/mL)
- solubility at 0.5 h [20]: 125 mM (≈ 32 mg/mL)
